# The list is not random: actives were taken first. Their share in the collection is about 3.9%.
# TMEM16A inh: TMEM16A chloride channel inhibitors, primary screen, cell-based, HTS | normalized B-score (activity score, 25-100; higher = stronger inhibition) at 10 µM | Anoctamin-1 (Mus musculus), Q8BHY3 | HEK293 TMEM16A/YFP iodide influx fluorescence, ionomycin | AID 588511, 2011 | 310,000 tested, 1.2% active;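 active = ratio plate-corrected score three or more library SD toward inhibition, starting fluorescence score within five deviations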;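 note: score derived from kinetic fluorescence span divided by baseline fluorescence per well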
# TAAR1 antag: human TAAR1 antagonists, primary screen, Fluo-8 calcium fluorescence, CHO RD-HGA16 cells; antagonist; inhibition, % at 3 µM; 360,000 tested, 1.5% active;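 active = inhibition above a per-plate cutoff, the mean inhibition of test compounds on that plate plus 3 SD, cut at about 49% in these data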
# Target sequence (Q96RJ0 whole entry, looked up): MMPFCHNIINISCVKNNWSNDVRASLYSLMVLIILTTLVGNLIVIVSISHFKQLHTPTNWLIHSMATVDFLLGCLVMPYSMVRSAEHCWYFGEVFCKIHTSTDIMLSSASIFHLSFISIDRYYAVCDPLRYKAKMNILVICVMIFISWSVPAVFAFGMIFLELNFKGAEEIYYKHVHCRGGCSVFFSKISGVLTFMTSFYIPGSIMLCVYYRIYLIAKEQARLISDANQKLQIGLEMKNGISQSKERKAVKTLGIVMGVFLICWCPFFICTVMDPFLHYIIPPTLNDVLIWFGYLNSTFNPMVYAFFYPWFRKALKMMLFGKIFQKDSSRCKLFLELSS
#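 Material: RD-HGA16 CHO cells with stable hTAAR1 and Gα16; Dosing: single nominal final test compound concentration of 3 µM; Schedule: seeding 17-24 h prior, 75-min 37 °C, 30-min RT dye loading; Detection: kinetic Fluo-8 calcium fluorescence measurement; Measure: % inhibition from peak post-agonist over basal fluorescence ratio; Benchmarks: vehicle and agonist controls.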
# TAAR1 agonist: human TAAR1 agonists, primary screen, Fluo-8 calcium fluorescence, CHO RD-HGA16 cells | activation, % at 3 µM | Trace amine-associated receptor 1 (Homo sapiens), Q96RJ0 | vehicle wells 0%, saturating PEA agonist 100% | 360,000 tested, 0.99% active;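 active = activation above the mean activation of all test compounds in the run plus 3 SD, cut at about 38% in these data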
#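 Test system: RD-HGA16 (CHO) cells co-expressing Gα16 and hTAAR1 / Benchmarks: DMSO vehicle as 0%, PEA at EC100 as 100% / Repeats: no replicates (n 1) / Measure: % activation from peak over basal fluorescence ratio, DMSO-to-PEA scaled / Timing: 17-24 h plating, Fluo-8 75 min 37 °C, 30 min RT / Technique: kinetic Fluo-8 calcium fluorescence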
# CRFR2-BP antag: antagonists of CRF-BP/CRF-R2 complex, primary screen, cell-based, HEK293, calcium dye fluorescence, uHTS; 350,000 tested, 0.59% active; AID 588475, 2011; inhibition, % at 11.8 µM; CRF-induced calcium fluorescence;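 active = inhibition of the ligand-induced calcium signal above about 50% at the single tested concentration, limit read from the data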
# CRFR2-BP ag: agonists of CRF-BP/CRF-R2 complex, primary screen, cell-based, HEK293, calcium dye fluorescence, uHTS; CRF-binding protein / CRF receptor 2 complex (human); calcium dye fluorescence (FLIPR); percent of saturating CRF peptide response; activation, % at 13.2 µM; 350,000 tested, 0.46% active; AID 588473, 2011;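 active = activation of at least 50%, plus an integration ratio under a set limit after plate pattern correction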
# TMEM16A act: TMEM16A chloride channel activators or potentiators, primary screen, cell-based, HTS; HEK293 TMEM16A/YFP-H148Q/I152L, iodide quench fluorescence; hits give low values; 340,000 tested, 0.3% active; Anoctamin-1 (Mus musculus), Q8BHY3; AID 623877, 2012; B-score at 10 µM;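 active = fluorescence-ratio B-score plate-corrected deviation score at least 3 library SD below zero, with starting fluorescence score within 5 deviations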;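 note: channel opened by trigger with iodide after compound preincubation; score built on the fluorescence ratio of max minus min over baseline; more negative score means more quench and so TMEM16A activation or potentiation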
# A number is an active result; i = inactive; nt = not tested or not shown.
SMILES,TMEM16A inh,TAAR1 antag,TAAR1 agonist,CRFR2-BP antag,CRFR2-BP ag,TMEM16A act
Cc1cc(=O)c2ccc(C(F)(F)F)cc2[nH]1,i,i,i,i,i,i
COc1ccc(CCc2nnc(CCC(=O)NCc3cc(C(C)C)no3)o2)cc1,i,i,i,i,i,i
COc1ccc(/C=N/Nc2nnc(Cc3ccc(OC)c(OC)c3)c(=O)[nH]2)cc1,i,i,i,i,i,i
N#Cc1cccc(NC(=O)COC(=O)c2cccc(N3C(=O)c4ccccc4C3=O)c2)c1,i,60,i,i,i,i
Cc1ccc(-c2cc(C(=O)N3CCN(c4ccccc4O)CC3)c3ccccc3n2)o1,i,62,i,i,i,i
Cc1ccc(C)c(Nc2nc3c(S(=O)(=O)c4ccccc4)nnn3c3ccccc23)c1,i,i,i,i,i,i
CC(=O)c1cccc(NC(=O)C2=CN3CCS(=O)(=O)N=C3C=C2)c1,nt,i,i,i,i,i
CCCOc1ccc(C(=O)NNC(=O)c2cccc(S(=O)(=O)N3CCN(C(C)=O)CC3)c2)cc1OC,i,i,i,i,i,i
CCOc1cc(/C=N\NC(=O)C2C(=O)NCC2c2ccccc2)ccc1OC (stereo not given),i,i,i,i,56,i
Cc1ccc(N=Nc2c(N)[nH]n3c(=O)cc(-c4ccccc4)nc23)cc1,i,i,i,59,i,i
CCC1CCCCN1C(=O)c1cc(COc2ccc3ncccc3c2)on1 (stereo not given),25,i,i,i,i,i
CC1=C(C)/C(=N\OS(=O)(=O)c2ccc(C)cc2)C=CC1=O,25,52,i,i,64,-4.8
Cc1ccc(COn2c(-c3ccc(Cl)cc3)nc3ccc([N+](=O)[O-])cc32)cc1,i,i,i,i,i,i
CCCCc1ccc(NC(=S)Nc2ccc(Cl)c(S(=O)(=O)N(C)C)c2)cc1,100,i,i,i,i,i
CC(=O)NCCSc1ccc(S(=O)(=O)N2CCCC2)cn1,nt,i,i,i,i,-21
COc1c(C)cccc1C(=O)NC(=S)Nc1ccccc1N1CCCC1,i,i,i,i,i,i
Cc1c(N(C)C)c(=O)n(-c2ccccc2)n1C,nt,i,i,i,i,i
O=C(Cn1cccc1C(=O)c1ccccc1)NCc1ccc(F)cc1,i,i,i,i,i,i
COc1ccc(C(C)=O)cc1COC(=O)c1cc(C)oc1C,i,i,i,i,i,-11
O=C1c2cc(Cl)ccc2OC2(CCNCC2)C12CC(c1ccccc1)=NO2 (stereo not given),i,i,43,i,i,i
Cc1nn(S(=O)(=O)c2ccccc2)c(C)c1Sc1ccc([N+](=O)[O-])cc1,25,i,i,i,i,i
NC(=O)c1cn(-c2ccccc2)nc1-c1cc2ccccc2oc1=O,i,i,i,i,i,i
O=C(Nc1ccncc1)C1CCC(CNS(=O)(=O)c2cccc3nsnc23)CC1 (stereo not given),i,i,i,i,i,i
O=C(CCCCn1c(=O)c2ccccc2n(Cc2ccc(F)cc2Cl)c1=O)NCc1ccco1,i,i,i,75,i,i
COc1ccc2[nH]c3c(N4CCC(O)(c5cccc(C(F)(F)F)c5)CC4)ncnc3c2c1,100,51,i,i,i,i
SMILES,TMEM16A inh,TAAR1 antag,TAAR1 agonist,CRFR2-BP antag,CRFR2-BP ag,TMEM16A act
COc1cccc(CNC(=O)CCCc2c[nH]c3ccccc23)c1,i,i,i,i,i,i
CCN1CCN(Cc2ccc(NC(=O)c3cc(NC(=O)N4CCNC4=O)cc(OC)c3)cc2C(F)(F)F)CC1,i,i,i,i,i,i
CCOC(=O)C1=C(CN2CCN(C(=O)c3ccco3)CC2)NC(=O)NC1c1ccc(C)cc1 (stereo not given),i,i,i,i,i,i
CN1CCN(CC(=O)Nc2nc(-c3ccccc3)cs2)CC1,i,i,i,i,i,i
COc1ccc(CNC(=O)C(c2ccco2)N(C(=O)CNS(=O)(=O)c2ccccc2)c2ccccc2C)cc1 (stereo not given),25,i,i,i,i,i
Cn1c(CSCc2ccc(F)cc2)nnc1SCC(=O)Nc1nccs1,i,i,i,i,i,i
COc1ccc(NC(=S)NNc2ccc([N+](=O)[O-])cc2S(=O)(=O)Nc2ccc(C)cc2C)cc1,100,i,i,i,i,i
CC(C)CCN(C(=O)CNC(=O)c1ccco1)C(C(=O)NC1CCCCC1)c1cccnc1 (stereo not given),i,i,i,i,i,i
CSc1nc(C)c(C(=O)C[n+]2ccccc2)cc1C#N,i,i,i,i,i,i
CCN(CC)S(=O)(=O)c1cc([N+](=O)[O-])ccc1NNC(=O)Nc1ccc(Cl)c(Cl)c1,25,i,i,i,i,i
COC(=O)C1(C(=O)OC)C[C@H](/C=C/c2ccccc2)N(Cc2ccccc2OC)[C@@H]1c1ccccc1,nt,i,i,nt,nt,nt
CCOc1ccc(C(=O)NNC(=O)CCNC(=O)c2ccc(Br)cc2)cc1OC,nt,i,i,i,i,i
COc1ccc(CNC(=O)Nc2cccs2)cc1OC,i,i,i,62,i,i
CC1(C(=O)NS(=O)(=O)c2ccc(C#N)cc2)CCN1C(=O)Cc1ccc(Cl)cc1Cl (stereo not given),nt,i,i,nt,nt,nt
Cc1c(N(C)S(=O)(=O)c2cc(C(=O)NCC3CCCO3)ccc2Cl)c(=O)n(-c2ccccc2)n1C (stereo not given),i,i,i,i,i,i
Cc1cc(C)c(C)c(S(=O)(=O)N2CCN(Cc3nc4ccccc4[nH]3)CC2)c1C,i,49,i,i,i,i
CC(C)Nc1ccc(C(CC(N)=O)NC(=O)c2ccc(Br)cc2)cc1[N+](=O)[O-] (stereo not given),i,i,i,i,i,i
Cc1ccc(C)c(N2CCN(C(=O)C3CCCN(S(=O)(=O)c4c(C)noc4C)C3)CC2)c1 (stereo not given),i,52.5,i,i,i,i
CCOc1ccccc1N(CC(=O)N1CCOCC1)S(=O)(=O)c1ccc(SC)cc1,nt,i,i,i,109.1,-9.79
NC(=S)N/N=C/c1c[nH]c2ccc(OCc3ccccc3)cc12,25,nt,nt,i,i,i
O=C(COC(=O)c1ccccc1-c1ccccc1[N+](=O)[O-])c1ccccc1,i,56,i,i,i,i
O=C(NCc1cccc(Cl)c1)c1cc(COc2ccc3ncccc3c2)on1,100,i,i,i,i,i
CCC(C)Sc1ccc([C@H]2N[C@@](CC(C)C)(C(=O)OC)[C@H]3C(=O)N(CC)C(=O)[C@@H]23)cc1 (stereo not given in full),i,i,i,i,i,-8.4
CCOc1ccccc1CNC(=O)c1ccc2nc(N3CCOCC3)sc2c1,i,i,i,i,i,i
Cc1nnc(NC(=O)CSc2nnc(CC(=O)Nc3ccccc3C)n2C)s1,i,i,i,i,i,i
